Converted amounts (≈) assume the structure as drawn.
Tests used:
[1] = Inhibition of Escherichia coli O18:K1 C7 hldE-K expressed in Escherichia coli BL21 using beta-heptose 7-phosphate as substrate incubated for 30 mins prior to substrate addition measured after 30 mins by luminescence assay
In short: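 E. coli HldE (His-tagged, IPTG-induced, Ni-NTA-purified), 3 nM, preincubated 30 min at room temperature with inhibitor in Hepes pH 7.5, MnCl₂, KCl, 0.012% Triton-X100, DTT, MBP. Reaction with 0.2 μM heptose 7-phosphate and 0.2 μM ATP, 30 min at room temperature. Remaining ATP read by luciferase/luciferin luminescence; 6−10 concentrations fitted to a Langmuir model for IC50.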

[2] = tested on: Escherichia coli; assay: Antimicrobial activity against tolC-deficient Escherichia coli O18:K1:H7 after overnight incubation in absence of erythromycin; type: functional
In short: (§1)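 Broth microdilution MIC in cation-adjusted MHB, final inoculum 5 × 10⁵ CFU/mL from early-to-log preculture; serial compound dilutions in 2% DMSO, overnight at 35 °C, growth scored visually. Each strain tested with and without erythromycin (1 μg/mL for K12 ΔacrAB ΔtolC, 8 μg/mL for K1 wild type, 1 μg/mL for K1 ΔtolC).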

[3] = tested on: Escherichia coli; assay: Antimicrobial activity against acrAB, tolC-deficient Escherichia coli str. K-12 substr. MG1655 after overnight incubation in absence of erythromycin; type: functional; in short: as §1
[4] = tested on: Escherichia coli; assay: Antimicrobial activity against tolC-deficient Escherichia coli O18:K1:H7 after overnight incubation in presence of erythromycin; type: functional; in short: as §1
[5] = tested on: Escherichia coli; assay: Antimicrobial activity against acrAB, tolC-deficient Escherichia coli str. K-12 substr. MG1655 after overnight incubation in presence of erythromycin; type: functional; in short: as §1
[6] = tested on: HepG2; assay: Cytotoxicity against human HepG2 cells after overnight incubation by one cell proliferation assay; type: cell-based
In short: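 HepG2 cells at 2 × 10⁴ per well in EMEM with 10% FBS, grown overnight at 37 °C in 5% CO₂. Medium then replaced by compound dilutions in medium with 2% DMSO for overnight incubation. Viability read by CellTiter Aqueous One MTS absorbance at 490 nm.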

[7] = Inhibition of Escherichia coli O18:K1 C7 ribokinase expressed in Escherichia coli BL21 using D-ribose as substrate incubated for 30 mins prior to substrate addition measured after 30 mins by luminescence assay
In short: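 Ribokinase run as the HldE kinase assay: purified E. coli ribokinase at 0.6 nM, 3 μM D-ribose, 3 μM ATP. Inhibitor preincubated 30 min, reaction run 30 min at room temperature, luciferase luminescence read-out, IC50 from 6−10 concentrations.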

[8] = Inhibition of Serratia marcescens NEM017811 hldE-K expressed in Escherichia coli BL21 using beta-heptose 7-phosphate as substrate incubated for 30 mins prior to substrate addition measured after 30 mins by luminescence assay
In short: (§2)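 HldE kinase luminescence assay as for E. coli, with enzyme at 20 nM for K. pneumoniae, 20 nM for N. meningitidis and 10 nM for S. marcescens. Heptose 7-phosphate and ATP each at 0.2 μM; 30 min preincubation and 30 min reaction at room temperature.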

[9] = Inhibition of Neisseria meningitidis 2C43 hldE-K expressed in Escherichia coli BL21 using beta-heptose 7-phosphate as substrate incubated for 30 mins prior to substrate addition measured after 30 mins by luminescence assay; in short: as §2
[10] = tested on: Klebsiella pneumoniae; assay: Inhibition of Klebsiella pneumoniae ATCC 700603 hldE-K expressed in Escherichia coli BL21 using beta-heptose 7-phosphate as substrate incubated for 30 mins prior to substrate addition measured after 30 mins by luminescence assay; settings: ATCC 700603, BL21; in short: as §2
[11] = tested on: Escherichia coli; assay: Antimicrobial activity against hldE-deficient Escherichia coli O18:K1:H7 after overnight incubation; type: functional
[12] = tested on: Escherichia coli; assay: Antimicrobial activity against wild type Escherichia coli O18:K1:H7 after overnight incubation; type: functional; in short: as §1

Row | IC50 [1] | MIC [2] | MIC [3] | MIC [4] | MIC [5] | SMILES | also measured
1 | > 300000 nM |  |  |  |  | COc1cccc(OC)c1-c1cnnc(NCc2cc(C)c(C)o2)n1 | 
2 | 82 nM | > 32 µg/mL | > 32 µg/mL | > 32 µg/mL | > 32 µg/mL | COc1ccc2sc(CNc3nncc(-c4c(C)cc(NCCN(C)C)cc4C)n3)nc2c1 | 
3 | 25000 nM |  |  |  |  | COc1cccc(OC)c1-c1cnnc(NCc2cc(C)n(C)n2)n1 | 
4 | 5000 nM |  |  |  |  | COc1cccc(OC)c1-c1cnnc(N(C)Cc2nc(C)c(C)s2)n1 | 
5 | 18 nM | > 32 µg/mL | 16 µg/mL (≈ 35.7 µM) | 32 µg/mL | 0.5 µg/mL | OCCOc1ccc2sc(CNc3nncc(-c4c(Cl)cccc4Cl)n3)nc2c1 | Activity [6]: > 32 µg/mL
6 | 19 nM | > 32 µg/mL | > 32 µg/mL | > 32 µg/mL | 32 µg/mL | O=C(O)COc1ccc2sc(CNc3nncc(-c4c(Cl)cccc4Cl)n3)nc2c1 | IC50 [7]: > 300000 nM; IC50 [8]: 41 nM; IC50 [9]: 1800 nM; IC50 [10]: 100 nM
7 | 20 nM | > 32 µg/mL | 2 µg/mL (≈ 4.98 µM) | 2 µg/mL | 0.063 µg/mL | Oc1ccc2sc(CNc3nncc(-c4c(O)ccc5ccccc45)n3)nc2c1 | IC50 [7]: > 300000 nM; IC50 [8]: 41 nM; IC50 [9]: 1300 nM; IC50 [10]: 85 nM; Activity [6]: 20 µg/mL
8 |  |  |  |  |  | CO[C@@H]1[C@@H](OC(N)=O)[C@@H](O)[C@H](Oc2ccc3c(O)c(NC(=O)c4ccc(O)c(CC=C(C)C)c4)c(=O)oc3c2C)OC1(C)C [NOVOBIOCIN] | MIC [11]: 0.5 µg/mL (≈ 0.816 µM); MIC [12]: 32 µg/mL (≈ 52.2 µM)
9 | 760 nM |  |  |  |  | COc1ccc2sc(CNc3nncc(-c4cc(Br)ccc4Cl)n3)nc2c1 | 
10 | 15000 nM |  |  |  |  | COc1cccc(OC)c1-c1cnnc(NCc2nc3ccc(CO)cc3s2)n1 | 
11 | 390 nM |  |  |  |  | COc1cccc(OC)c1-c1cnnc(NCc2nc3cc(O)ccc3s2)n1 | 
12 | 69 nM | > 32 µg/mL | > 32 µg/mL | > 32 µg/mL | 8 µg/mL | COc1ccc2sc(CNc3nncc(-c4c(C)cccc4O)n3)nc2c1 | IC50 [7]: > 300000 nM; IC50 [8]: 160 nM; IC50 [9]: 9800 nM; IC50 [10]: 430 nM
13 | 75 nM | > 32 µg/mL | > 32 µg/mL | > 32 µg/mL | > 32 µg/mL | Oc1ccc2sc(CNc3nncc(-c4c(Cl)cccc4Cl)n3)nc2c1 | 
14 | > 300000 nM |  |  |  |  | COc1ccc2sc(CNc3nncc(C(C)(C)O)n3)nc2c1 | 
15 | 82 nM | > 32 µg/mL | 32 µg/mL (≈ 67.3 µM) | 16 µg/mL | 4 µg/mL | CN(C)CCOc1ccc2sc(CNc3nncc(-c4c(Cl)cccc4Cl)n3)nc2c1 | Activity [6]: > 32 µg/mL
16 | 670 nM |  |  |  |  | COc1ccc2sc(CNc3nncc(-c4c(OC)cccc4OC)n3)nc2c1 | 

Row | IC50 [1] | MIC [2] | MIC [3] | MIC [4] | MIC [5] | SMILES | also measured
17 | 240 nM | > 32 µg/mL | > 32 µg/mL | > 32 µg/mL | > 32 µg/mL | COc1ccc2sc(CNc3nncc(-c4c(C)cc(NC(C)=O)cc4C)n3)nc2c1 | 
18 | > 300000 nM |  |  |  |  | CCOC(=O)c1sc(CNc2nncc(-c3c(OC)cccc3OC)n2)nc1C | 
19 | 53 nM | > 32 µg/mL | > 32 µg/mL | > 32 µg/mL | > 32 µg/mL | COc1ccc2sc(CNc3nncc(-c4cc(-c5ccn[nH]5)ccc4Cl)n3)nc2c1 | 
20 | 185 nM |  |  |  |  | NCCOc1ccc2sc(CNc3nncc(-c4c(Cl)cccc4Cl)n3)nc2c1 | 
21 | > 300000 nM |  |  |  |  | COc1cccc(OC)c1-c1cnnc(NCc2ccc3ccccc3n2)n1 | 
22 | 1400 nM |  |  |  |  | COc1ccc2sc(CNc3nncc(-c4cc(NC(C)=O)ccc4Cl)n3)nc2c1 | 
23 | 67 nM | > 32 µg/mL | > 32 µg/mL | > 32 µg/mL | > 32 µg/mL | NC(=O)COc1ccc2sc(CNc3nncc(-c4c(Cl)cccc4Cl)n3)nc2c1 | 
24 | 2400 nM |  |  |  |  | COc1ccc2sc(CNc3nncc(-c4c(F)cccc4F)n3)nc2c1 | 
25 | 1500 nM |  |  |  |  | COc1cccc(OC)c1-c1cnnc(NCc2nc3cc(C)ccc3s2)n1 | 
26 | 51000 nM |  |  |  |  | Cc1oc(-c2ccccc2)nc1C(=O)N(CC(=O)O)Cc1ccccn1 | 
27 | 100 nM | > 32 µg/mL | 32 µg/mL (≈ 63.4 µM) | 32 µg/mL | 4 µg/mL | NCC(=O)NCCOc1ccc2sc(CNc3nncc(-c4c(Cl)cccc4Cl)n3)nc2c1 | Activity [6]: 18 µg/mL
28 | 27000 nM |  |  |  |  | COc1cccc(OC)c1-c1cnnc(NCc2nc3ccc(Cl)cc3s2)n1 | 
29 | > 300000 nM |  |  |  |  | COc1cccc(OC)c1-c1cnnc(NCc2cc3ccccc3s2)n1 | 
30 | 1400 nM |  |  |  |  | COc1ccc2sc(CNc3nncc(-c4ccccc4Cl)n3)nc2c1 | 
31 | 320 nM |  |  |  |  | COc1ccc2sc(CNc3nncc(-c4c(C)cc(N)cc4C)n3)nc2c1 | 
